High-throughput results as filed in PubChem.
TAAR1 antagonist: antagonists of human TAAR1. Q96RJ0. CHO RD-HGA16 TAAR1, Fluo-8 calcium fluorescence, antagonist. inhibition, % at 3 µM. 360,000 tested, 1.5% active. AID 624466;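 active = inhibition above a per-plate cutoff, the mean inhibition of test compounds on that plate plus 3 SD, cut at about 49% in these data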
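Assay system: CHO-derived RD-HGA16 cells stably expressing human TAAR1 plus Gα16. Timing: 140 s kinetic read after compound, 140 s after agonist. Technique: kinetic Fluo-8 calcium fluorescence measurement. Measure: % inhibition of agonist calcium response.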
TAAR1 agonist: human TAAR1 agonism. Q96RJ0. CHO RD-HGA16 TAAR1, Fluo-8 calcium fluorescence; vehicle wells 0%, saturating PEA agonist 100%. activation, % at 3 µM. 360,000 tested, 0.99% active. AID 624467;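 active = activation above the mean activation of all test compounds in the run plus 3 SD, cut at about 38% in these data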
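Test system: RD-HGA16 (CHO) cells co-expressing Gα16 and hTAAR1 | Doses: Single dose, 3 µM | Schedule: 17-24 h seeding, 75 min 37 °C dye, 30 min RT | Evaluation: % activation from peak over basal fluorescence ratio, DMSO-to-PEA scaled | Technique: Kinetic Fluo-8 calcium fluorescence | Benchmarks: Low control DMSO, high control PEA (EC100)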
M1 PAM: potentiates human M1 receptor response to acetylcholine | P11229 | CHO-K1 hM1, Fluo-8 calcium fluorescence, ACh EC20; 0% = ACh EC20, 100% = maximal ACh | activation, % at 3 µM | 360,000 tested, 0.088% active | AID 588819; in the data active = activation above about 19%, passing the limit was not always enough
Target sequence (P11229 whole entry, looked up): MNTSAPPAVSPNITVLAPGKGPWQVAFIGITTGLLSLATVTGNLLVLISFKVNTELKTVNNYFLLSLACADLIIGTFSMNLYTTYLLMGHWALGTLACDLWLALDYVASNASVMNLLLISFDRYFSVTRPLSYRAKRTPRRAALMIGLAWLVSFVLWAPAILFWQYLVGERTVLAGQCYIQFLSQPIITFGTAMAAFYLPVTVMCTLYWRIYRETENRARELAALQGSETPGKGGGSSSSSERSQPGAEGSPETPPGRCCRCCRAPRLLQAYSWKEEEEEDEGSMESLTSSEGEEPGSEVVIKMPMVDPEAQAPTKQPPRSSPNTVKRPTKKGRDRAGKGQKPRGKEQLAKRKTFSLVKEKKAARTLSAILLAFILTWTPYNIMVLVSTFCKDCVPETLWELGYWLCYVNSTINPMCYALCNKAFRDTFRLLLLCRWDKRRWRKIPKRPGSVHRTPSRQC
M1 antag: blocks human M1 muscarinic receptor. P11229. CHO-K1 hM1, Fluo-8 calcium fluorescence, ACh EC80 antagonist. inhibition, % at 3 µM. 360,000 tested, 1.3% active. AID 588852;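 active = percent inhibition above its own plate's cutoff, namely the mean of that plate's compound wells plus 3 SD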;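 also: peak over basal fluorescence ratio during 140 s after agonist addition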
CHRM1 agonist: human M1 muscarinic receptor agonism | CHO-K1 hM1, Fluo-8 calcium fluorescence, agonist mode; 0% DMSO, 100% acetylcholine EC100 | 360,000 tested, 0.33% active | P11229 | AID 588814 | activation, % at 3 µM;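 active = activation above the run's mean compound activation plus 3 SD, cut at about 16% in these data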;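 also: peak over basal fluorescence ratio within a 140 s kinetic read after compound addition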
TAAR1 ag conf: confirmation of human TAAR1 agonists | 2,400 tested, 82% active | CHO RD-HGA16 TAAR1, Fluo-8 calcium fluorescence; scaled: DMSO 0%, maximal phenethylamine 100% | activation, % at 3 µM | shares compounds with TAAR1 agonist;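 active = activation above a cutoff set at the run's mean compound activation plus 3 SD, cut at about 39% in these data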
Ga16 nonsel ag: nonselective agonism, TAAR1 counter-screen; shares compounds with TAAR1 agonist; CHO-Ga16 parental, Fluo-8 calcium fluorescence; normalized to maximal ATP response, DMSO zero; 2,400 tested, 50% active; activation, % at 3 µM;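 active = activation above the run cutoff, the mean activation over all tested wells plus 3 SD, cut at about 12% in these data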
TAAR1 desens: counter-screen for human TAAR1 agonists: agonists that desensitize TAAR1 | shares compounds with TAAR1 agonist | CHO RD-HGA16 hTAAR1, Fluo-8 calcium, beta-PEA response inhibition | inhibition, % at 3 µM | 2,400 tested, 46% active | AID 651951;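 active = inhibition above the run cutoff, the mean inhibition of all test compounds plus 3 SD, cut at about 49% in these data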;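 also: beta-PEA stimulus applied at its EC80; loss of beta-PEA calcium signal after compound pretreatment read as receptor desensitization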
Ga16 nonsel ant: counter-screen for TAAR1 agonists: nonselective Ga16 antagonists; shares compounds with TAAR1 agonist; CHO-Ga16 ATP-induced calcium, Fluo-8 fluorescence; inhibition, % at 3 µM; 2,400 tested, 39% active;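 active = inhibition above the plate's mean compound inhibition plus 3 SD, computed per plate, cut at about 22% in these data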
Hits are given with their value; . = inactive; / = no result shown. Compounds with a hit are over-represented: about 3.4% of the library has one in this group of screens.

SMILES	TAAR1 antagonist	TAAR1 agonist	M1 PAM	M1 antag	CHRM1 agonist	TAAR1 ag conf	Ga16 nonsel ag	TAAR1 desens	Ga16 nonsel ant
CCC(=O)c1ccc(OCC(O)CNC(C)c2ccccc2)cc1 (stereo unspecified)	.	.	.	.	.	/	/	/	/
CC1CCCCN1C(=S)NCCc1ccccc1 (stereo unspecified)	.	47	.	.	.	.	.	.	.
CCN(c1ccccc1)S(=O)(=O)c1ccc(C(=O)N(CCCN(C)C)c2nc3c(C)cccc3s2)cc1	.	43	.	.	.	.	16	.	32
COc1cc2c(cc1OC)[C@@H](NC(=O)c1ccncc1)[C@H](C)[C@H]2c1ccccc1	.	.	/	/	/	/	/	/	/
CN1CCN(C2=Cc3cc(Cl)ccc3Sc3cc(F)ccc32)CC1	.	67	.	82	.	89	46	70	45
COc1cc2c(cc1OC)CN(C(=O)c1ccc3[nH]c(C)c(C)c3c1)CC2	.	.	.	.	.	/	/	/	/
COC(=O)c1sccc1NC(=O)Nc1ccc(C)c(C)c1	.	.	.	.	.	/	/	/	/
CCc1c(-c2ccc(F)cc2)ncn1CCc1ccccc1OC	.	.	/	/	/	/	/	/	/
COc1cc(/C=c2\s/c(=C(/C#N)C(=O)N3CCCC3)n(-c3ccccc3)c2=O)ccc1O	76.0	74.8	.	.	.	.	33.9	63.7	53.9
FC(F)(F)c1ccccc1Cc1c(-c2ccccc2)nc2ccc(Br)cn12	.	.	.	.	.	/	/	/	/
O=C(NCCc1ccccc1)c1cc(-c2ccco2)on1	.	46.9	.	.	.	44.1	.	.	.
CCCc1nc2ccc(C)cn2c1Cc1cccc(Cl)c1	.	.	.	.	.	/	/	/	/
CC1CCN(C(=O)c2ccc3c(c2NCCO)C(=O)c2ccccc2C3=O)CC1	.	48.1	.	.	.	.	.	.	24.5
c1ccc(CCn2nnnc2C(c2cccs2)N2CCN(Cc3ccc4c(c3)OCO4)CC2)cc1 (stereo unspecified)	73	85	.	.	.	95	.	89	.
O=C(c1ccco1)N1CCC(c2nc3ccccc3[nH]2)CC1	.	.	.	.	.	/	/	/	/
CC1CCCN(CCC(=O)c2ccccc2)C1 (stereo unspecified)	.	72	.	.	.	85	.	.	.
CC(=NNC(=O)c1ccncc1)c1ccc2ccccc2c1O	76	167	.	.	70	72	153	54	78
COc1ccc(NC(=O)/C(C#N)=C\c2ccc(N3CCOCC3)o2)cc1	76	135	.	31	69	49	60	65	62
COc1cc(/C=C(\C#N)c2nc3ccc(C)cc3[nH]2)c([N+](=O)[O-])cc1OC	.	47	.	.	.	.	30	.	.
O=C(N/C(=C\c1ccc(-c2ccccc2)o1)C(=O)N1CCOCC1)c1ccccc1	.	.	.	.	.	/	/	/	/
O=C(Cn1cnc2c(oc3ccccc32)c1=O)NCCc1ccccc1	/	/	.	.	.	/	.	/	.
Cc1cc2nc(NCCCO)n(CC(=O)c3cc(C(C)(C)C)c(O)c(C(C)(C)C)c3)c2cc1C	.	49	.	.	.	53	30	.	34
CC1=C(C)CC(C(=O)NCCc2ccc(F)cc2)C(C(=O)O)C1 (stereo unspecified)	.	73	.	.	.	75	.	.	.
OC(c1ccccc1)(c1ccccc1)C1CCN(CCCOc2ccc(-c3cccnc3)cc2)CC1	.	53.3	/	/	/	.	20.9	.	28.6
Cc1ccc(C(=O)N2CCC(Cc3ccccc3)CC2)cc1[N+](=O)[O-]	.	.	.	.	.	/	/	/	/
SMILES	TAAR1 antagonist	TAAR1 agonist	M1 PAM	M1 antag	CHRM1 agonist	TAAR1 ag conf	Ga16 nonsel ag	TAAR1 desens	Ga16 nonsel ant
Nc1nc2ncccc2cc1C(=O)NC1CC1	.	.	/	/	/	/	/	/	/
COC(=O)c1ccccc1NC(=O)N1CCN(C/C=C/c2ccccc2)CC1	.	.	.	.	.	/	/	/	/
O=S1(=O)CC(N2CCCC2)CN1Cc1cn(Cc2cccc(C(F)(F)F)c2)nn1 (stereo unspecified)	.	.	/	/	/	/	/	/	/
COc1ccc2c(c1)[C@@]1(OCCC=C[C@H]1C)C(=O)N2C/C=C(\C)CCC=C(C)C	.	.	/	/	/	/	/	/	/
O=C(CC1C(=O)NCCN1Cc1ccccn1)NCCc1ccccc1F (stereo unspecified)	.	78	.	.	.	97	.	72	.
COc1ccc(CCC(C)Nc2ccccc2F)cc1 (stereo unspecified)	.	.	.	.	.	/	/	/	/
O=C1CC(c2ccccc2)CC(O)=C1C=NCCc1ccccc1 (stereo unspecified)	.	67	.	.	.	72	.	.	.
CC(=O)c1ccc(OCCCC(=O)NNC(=O)c2ccccn2)cc1	.	.	.	.	.	/	/	/	/
Cc1cc(C(C)(C)CC(C)(C)C)ccc1OCCOCC[N+](C)(C)Cc1ccccc1	75	81	.	.	.	69	66	.	67
CCCCOc1ccc(CSCCN)cc1Cl	.	77	.	.	.	64	.	.	.
O=C(O)CCCN1C(=O)/C(=C/c2ccc(-c3nc4ccccc4s3)o2)SC1=S	82	72	.	.	.	55	39	84	67
O=C(N/N=C/c1cc([N+](=O)[O-])cc(Br)c1O)C12CC3CCC(CC(C3)C1)C2	.	50	.	.	.	66	54	.	.
O=C(O)C1CC=C(Cl)CC1C(=O)NCC1OCCc2ccccc21 (stereo unspecified)	/	/	.	.	.	/	.	/	.
COc1cccc(-c2cc(C(=O)Nc3cnn(Cc4ccc(F)cc4)c3)no2)c1	.	46	.	.	.	.	.	.	23
c1ccc(Cn2cc(CCOCc3ccccn3)c3ccccc32)cc1	.	.	/	/	/	/	/	/	/
CC(=O)Nc1ccc(OCc2cn(CC(=O)c3ccc(O)cc3)nn2)cc1	.	.	.	.	.	/	/	/	/
COc1cc(OC)cc(N2C(=O)CSCC2=O)c1	.	.	.	.	.	/	/	/	/
